Data set [1] is described as follows: Inhibition of hedgehog signaling pathway in mouse NIH/3T3 cells after 48 hrs by Gli-luciferase reporter gene assay. The class given is cell-based. To be noted: NIH3T3, 48 h. The procedure, abridged: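 NIH3T3 cells stably carrying Gli-luciferase reporter, kept in DMEM/10% FBS with 500 µg/mL G418, seeded at 7.5 × 10³ cells/well on collagen-coated plates overnight at 37 °C, 5% CO2; then recombinant mouse Shh-N plus compound (final 0.03–1000 nM, 5.8% FBS), n = 4 wells, 48 h; luciferase read with Bright-Glo; 0.1% DMSO ± 1 µg/mL Shh-N as controls; IC50 mean of four.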
(In general: Reporter assays use an easily measured gene product as a stand-in for the process of interest.)

A short description of data set [2]: In vivo inhibition of Gli1 mRNA expression in mouse bearing human PAN-04 cells assessed as expression level at 25 mg/kg, po bid after 24 hrs by qPCR analysis relative to control. The class given is functional. The method, boiled down:
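Nude mice bearing human primary pancreatic tumor PAN-04 given compound orally twice daily at 25 mg/kg; tumors excised 24 h after first dose, stored in RNAlater; mouse stromal Gli1 mRNA quantified with mouse Gli1 and mouse GAPDH probe sets; expressed relative to controls.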
(Quantitative PCR measures a nucleic acid by following its amplification.)

Data set [3] in a line: AUC (0 to 8 hrs) in non-fasted mouse at 10 mg/kg, po cassette dosing by LC/MS/MS analysis. The settings on record: in vivo. More on the design: dose 10 mg/kg, time < 8 hr, route oral. The class given is ADME, organism-based. The method, boiled down:
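Single 10 mg/kg oral cassette dose to nonfasted mice; blood sampled, plasma separated by centrifugation, deproteinized with MeCN containing internal standard, supernatant diluted in 10 mmol/L HCOONH4/0.2% formic acid–MeCN with 0.2% formic acid (9:1), recentrifuged, concentrations quantified by LC/MS/MS; AUC from 0 to 8 h.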

Molecules are shown by their SMILES. pIC50: −log10 of the molar value.

The compound `CCc1cc2c(cc1NC(=O)c1ccccc1)c(OCC(F)(F)F)c(C(=O)NC1CCN(C(=O)CO)CC1)n2C` gave a negative-log IC50 (pIC50) in data set [1] of 8.59. Moreover, the “Gli1 mRNA expression relative to control” value in data set [2] came out at 50%. Further, in data set [3], the area under the curve AUC(0-t) at 8 h was found to be 1270 ng·h/mL.

In turn, `CCc1cc2c(c(OCC(F)(F)F)c(C(=O)NC3CCN(C(=O)CO)CC3)n2C)c(=O)n1CC(=O)c1ccccc1` [TAK-441] had a negative-log IC50 (pIC50) in data set [1] of 8.36. Moreover, the “Gli1 mRNA expression relative to control” value in data set [2] is recorded as 4%. Besides, in data set [3], the AUC(0-t) at 8 h came out at 28300 ng·h/mL.

The compound `CCc1nc2c(cc1NC(=O)c1ccccc1)c(OCC(F)(F)F)c(C(=O)NC1CCN(C(=O)CO)CC1)n2C` showed a pIC50 in data set [1] of 8.44. Besides, the “Gli1 mRNA expression relative to control” value in data set [2] is 24%. The same compound showed an AUC(0-t) at 8 h in data set [3] of 10800 ng·h/mL.

Compound `CCc1nc2c(c(OCC(F)(F)F)c(C(=O)NC3CCN(C(=O)CO)CC3)n2C)c(=O)n1CC(=O)c1ccccc1` showed a pIC50 in data set [1] of 8.21.

Compound `CCc1nc2c(cc1CC(=O)c1ccccc1)c(OCC(F)(F)F)c(C(=O)NC1CCN(C(=O)CO)CC1)n2C` had a pIC50 in data set [1] of 7.34.

Regarding `CCc1cc2c(nc1NC(=O)c1ccccc1)c(OCC(F)(F)F)c(C(=O)NC1CCN(C(=O)CO)CC1)n2C`, the pIC50 in data set [1] was 8.41. In addition, the “Gli1 mRNA expression relative to control” value in data set [2] was 87%. In addition, the area under the curve AUC(0-t) at 8 h in data set [3] came out at 984 ng·h/mL.

Compound `CCc1nc2c(nc1NC(=O)c1ccccc1)c(OCC(F)(F)F)c(C(=O)NC1CCN(C(=O)CO)CC1)n2C` showed a pIC50 in data set [1] of 8.51. In addition, the “Gli1 mRNA expression relative to control” value in data set [2] stood at 57%. In addition, the exposure AUC(0-t) at 8 h in data set [3] was found to be 925 ng·h/mL.

In general, pIC50 refers to −log10 of the IC50, conventionally taken in molar units. A low value points to a large IC50. The AUC(0-t) is exposure summed from dosing to a finite time, without extrapolation to infinity. Low values mean less exposure, high ones more exposure.

These data come from ChEMBL document CHEMBL3593178, “Synthesis and evaluation of hedgehog signaling inhibitor with novel core system” (Bioorg Med Chem, 2015).
